According to PubChem BioAssay AID624085 (The Scripps Research Institute Molecular Screening Center, 2012):
Calls of active or inactive are those of the source.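 The calls were made as follows: active = IMP-1 enzyme inhibition with IC50 of 10 µM or lower; inactive = IC50 above 10 µM.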

Biological target: metallo-beta-lactamase IMP-1 (Pseudomonas aeruginosa)
Experiment: potency against purified IMP-1 enzyme – biochemical, absorbance, IC50, selectivity assay, late-stage follow-up (AID 624085)
Details: purified IMP-1, nitrocefin hydrolysis, epi-absorbance
Procedure, shortened: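 Medium: HEPES buffer, pH 7.1, with zinc and Brij detergent; System: purified IMP-1 enzyme; Technique: fluorescence quench readout, 480/530 nm, EDTA-stopped; Timing: 15 min pre-incubation, 25 min reaction at 25 °C; Compound dosing: dilution series per compound, highest nominal amount 60 µM; Control set: enzyme-free wells as reference control; Replication: triplicate wells per concentration.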

Row | Structure (SMILES) | IC50
1 | CN1CCN(NC(=O)CN2C(=O)/C(=C/c3c(Cl)cccc3Cl)SC2=S)CC1 | inactive
2 | CN1CCN(NC(=O)CN2C(=O)/C(=C/c3c(Cl)ccc(Cl)c3Cl)SC2=S)CC1 | 3.02 µM
